Measurements from ChEMBL document CHEMBL1240529, “Synthesis, anti-inflammatory activity, and in vitro antitumor effect of a novel class of cyclooxygenase inhibitors: 4-(aryloyl)phenyl methyl sulfones” (J Med Chem, 2010).

Tests used:
K562 = assay: Cytotoxicity against human K562 cells assessed as inhibition of cell viability at 10 uM by trypan blue dye exclusion
Rattus norvegicus [1] = assay: Antiinflammatory activity in Sprague-Dawley rat assessed as inhibition of carrageenan induced paw swelling at 70 mg/kg, po after 3 hrs
Rattus norvegicus [2] = assay: Antiinflammatory activity in Sprague-Dawley rat assessed as inhibition of carrageenan induced paw swelling at 70 mg/kg, po after 4 hrs
[3] = Cytotoxicity against human HDF cells assessed as inhibition of cell viability at 100 uM by MTT assay; assay type: cell-based; details: read-out: INH
Method in brief: (§1)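 Cells were grown in MEM with 10% FBS and antibiotics at 37 °C, 5% CO2, plated at 2.0 × 10^4 cells/well and grown for 72 h. Compound or 0.1% DMSO was added, then MTT (5 mg/mL) for 3 h at 37 °C, read at 570 nm (690 nm blank). […] Inhibition = (DMSO control − treated)/control; two experiments in duplicate.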

HT-29 = assay: Cytotoxicity against human HT-29 cells by MTT assay; assay type: functional, cell-based
Method in brief: as §1

NCI-H460 = assay: Cytotoxicity against human NCI-H460 cells assessed as inhibition of cell viability at 10 uM by MTT assay; assay type: functional
Method in brief: as §1

[4] = target: T1, Prostaglandin G/H synthase 1 (Ovis aries, UniProt P05979); assay: Inhibition of sheep COX1 by spectrophotometry
T1 sequence (P05979 whole entry): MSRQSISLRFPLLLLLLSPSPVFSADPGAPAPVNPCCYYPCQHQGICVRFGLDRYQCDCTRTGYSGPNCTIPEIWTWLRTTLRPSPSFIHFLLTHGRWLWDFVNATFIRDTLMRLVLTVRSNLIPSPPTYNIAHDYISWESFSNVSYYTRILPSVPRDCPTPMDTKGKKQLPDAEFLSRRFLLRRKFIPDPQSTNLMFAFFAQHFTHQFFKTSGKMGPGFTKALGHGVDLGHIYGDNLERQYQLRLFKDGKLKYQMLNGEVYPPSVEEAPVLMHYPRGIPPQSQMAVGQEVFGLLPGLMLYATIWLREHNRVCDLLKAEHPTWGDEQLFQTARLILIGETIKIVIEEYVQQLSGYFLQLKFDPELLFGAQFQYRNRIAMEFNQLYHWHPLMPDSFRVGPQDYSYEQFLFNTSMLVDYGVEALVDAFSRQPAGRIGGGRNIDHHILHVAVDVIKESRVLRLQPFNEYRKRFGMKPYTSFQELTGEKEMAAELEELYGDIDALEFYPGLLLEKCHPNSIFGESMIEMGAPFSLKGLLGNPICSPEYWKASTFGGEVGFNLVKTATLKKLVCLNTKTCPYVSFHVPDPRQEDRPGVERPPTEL

Structure (SMILES) | inhibition at 10 µM (K562) | inhibition in vivo at 70 mg/kg (Rattus norvegicus [1]) | inhibition in vivo at 70 mg/kg (Rattus norvegicus [2]) | cytotoxicity at 100 µM [3] | IC50 (HT-29) | inhibition at 10 µM (NCI-H460) | IC50 [4]
CS(=O)(=O)c1ccc(C(=O)c2ccoc2)cc1 | 8.3% | 27% | 22.2% | 36.2% | 104 µM | 6% | 150 µM
CS(=O)(=O)c1ccc(C(=O)c2ccco2)cc1 | 8.3% | 45.5% | 37.8% | 30.7% | 383 µM | 3% | 15.1 µM
CS(=O)(=O)c1ccc(C(=O)c2cccs2)cc1 | 1% | 59.7% | 56% | 25.7% | 122 µM | 3% | –
CS(=O)(=O)c1ccc(C(=O)c2ccsc2)cc1 | 14.6% | – | – | 31.2% | 75.7 µM | 2% | 144 µM
CS(=O)(=O)c1ccc(C(=O)c2ccc(Br)cc2)cc1 | 6.2% | 22% | 8.1% | 29.4% | 100 µM | 12.7% | 150 µM
CS(=O)(=O)c1ccc(C(=O)c2ccc(F)cc2)cc1 | – | – | – | – | – | – | 107 µM
CS(=O)(=O)c1ccc(-c2ccccn2)cc1 | – | 53.7% | 51.4% | – | – | – | 89.6 µM
CS(=O)(=O)c1ccc(Nc2ccc(F)cc2)cc1 | 13.5% | 41.9% | 32.6% | 37.4% | 130 µM | 1.8% | 141 µM
CS(=O)(=O)c1ccc(-n2cccc2)cc1 | 1% | – | – | 28.9% | 146 µM | 3% | 86 µM
CS(=O)(=O)c1ccc(-n2ccc3ccccc32)cc1 | 16.6% | 48.7% | 46% | 34.3% | 85 µM | 12.2% | 78.7 µM
Cn1cc(C(=O)c2ccc(S(C)(=O)=O)cc2)c2ccccc21 | 2.1% | – | – | 30.8% | 70.4 µM | 7% | 76.4 µM
CS(=O)(=O)c1ccc(C(=O)c2cccn2-c2ccccc2F)cc1 | 2.1% | 13.7% | 4.4% | 45% | 34.1 µM | 13.3% | 183 µM
CS(=O)(=O)c1ccc(C(=O)c2ccn(-c3ccccc3F)c2)cc1 | 12.5% | – | – | 13.4% | 96.1 µM | 54.8% | 34.6 µM
CS(=O)(=O)c1ccc(C(=O)c2c[nH]c3ccccc23)cc1 | – | – | – | – | – | – | 26.7 µM
CS(=O)(=O)c1ccc(C2Oc3ccccc3-n3cccc32)cc1 (configuration not stated) | 13.5% | – | – | 12.3% | 100 µM | 6.6% | 177 µM
CS(=O)(=O)c1ccc(N2CCN(c3ccc(F)cc3)CC2)cc1 | 17.7% | – | – | 36.1% | 65.8 µM | 3.1% | 80 µM
Cc1ccc(-c2cc(C(F)(F)F)nn2-c2ccc(S(N)(=O)=O)cc2)cc1 [CELECOXIB] | 38.8% | – | – | 92% | 45.5 µM | 9.75% | –
CC(C)Cc1ccc([C@H](C)C(=O)O)cc1 [DEXIBUPROFEN] | – | – | 23.9% | – | – | – | –
CC(C)[C@H](CO)Nc1nc(Nc2cccc(Cl)c2)c2ncn(C(C)C)c2n1 [PURVALANOLA] | 75.1% | – | – | 88.6% | > 100 µM | 3.98% | –
